Key:
MDA-MB-231 = experiment: Cytotoxicity against human MDA-MB-231 cells assessed as reduction in cell viability after 24 hrs by MTT assay; assay type: functional, cell-based; details: MDA-MB-231, 24 h
Summary of the method: (§1)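 Cells kept at 37 °C, 5% CO2. MDA-MB-231 were grown in DMEM with 10% FBS, 2 mM L-glutamine, NEAA and pen-strep, seeded at 2500 cells/well. A4 were grown in RPMI 1640 with 10% FBS and pen-strep, seeded at 5000 cells/well. WI-38 were grown in DMEM with 10% FBS, seeded at 5000 cells/well. Plates rested 24 h before compound was added in triplicate. MTT absorbance was read at 570 nm.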

[1] = Inhibition of unphosphorylated STAT3 beta dimerization (unknown origin) expressed in Escherichia coli BL21 Rosetta cells after 5 mins by fluorescence polarization assay; design: species or system Homo sapiens
Summary of the method: (§2)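 Unphosphorylated STAT3βtc was expressed in E. coli with IPTG induction overnight at 21 °C, then purified by ion exchange. In PBS pH 7.4, 350 nM protein was mixed with 10 nM FAM-pYLPQTV (final). Base polarization was read, inhibitor was added, the plate was shaken 5 min and read again. % inhibition = (X−Y)/X×100, each term corrected for free probe.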

Homo sapiens [2] = species on record: Homo sapiens; experiment: Inhibition of unphosphorylated STAT3 beta dimerization (unknown origin) expressed in Escherichia coli BL21 Rosetta cells at 100 uM after 5 mins by fluorescence polarization assay relative to pYLKTKF
Summary of the method: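 Same STAT3βtc/FAM-pYLPQTV polarization displacement setup: 350 nM protein, 10 nM probe, PBS pH 7.4, 5 min after addition. Ligand tested at 100 μM. Its % inhibition (B) was expressed as B/A×100, where A is the % inhibition from 100 μM […], taken as 100%.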

WI-38 = experiment: Cytotoxicity against human WI38 cells assessed as reduction in cell viability at 100 uM after 24 hrs by MTT assay; assay type: cell-based; details: wi-38, 24 h; summary of the method: as §1
[3] = Cytotoxicity against human A4 cells assessed as reduction in cell viability after 24 hrs by MTT assay; assay type: functional, cell-based; summary of the method: as §1
[4] = Inhibition of FAM-pYLPQTV binding to unphosphorylated STAT3 beta (unknown origin) expressed in Escherichia coli BL21 Rosetta cells after 5 mins by fluorescence polarization assay; design: species or system Homo sapiens; summary of the method: as §2
Homo sapiens [5] = species on record: Homo sapiens; experiment: Inhibition of unphosphorylated STAT3 beta dimerization (unknown origin) expressed in Escherichia coli BL21 Rosetta cells at 100 uM after 5 mins by fluorescence polarization assay relative to STA-21

C[C@H]1C[C@H]2OC(=O)[C@@]34O[C@@H]3CC[C@@H]([C@]1(C)CCC1=CCOC1=O)[C@@]24C
IC50 (MDA-MB-231): 5.4 µM

COC(=O)C1=C[C@H](O)C[C@H]2[C@@]1(C)C=C[C@](O)(C(=O)O)[C@@]2(C)CC(OC(C)=O)c1ccoc1 (stereo not given in full)
IC50 [1]: 42 µM
IC50 (MDA-MB-231): 10 µM
inhibition (Homo sapiens [2]): 60%
Activity (WI-38): Non-Toxic
IC50 [3]: > 10 µM
IC50 [4]: 42 µM
inhibition (Homo sapiens [5]): 119%

C[C@@]1(CC(O)c2ccoc2)C(C(=O)O)=CC[C@]2(C)[C@H]1[C@H]1C=C[C@@]2(O)C(=O)O1 (stereo not given in full)
IC50 [1]: 17 µM
IC50 (MDA-MB-231): 7.8 µM
inhibition (Homo sapiens [2]): 72%
Activity (WI-38): Non-Toxic
IC50 [3]: > 10 µM
IC50 [4]: 17 µM
inhibition (Homo sapiens [5]): 130%
